ChEMBL document CHEMBL4382255, “Design, synthesis and activity of Mnk1 and Mnk2 selective inhibitors containing thieno[2,3-d]pyrimidine scaffold” (Eur J Med Chem, 2019)
Active and inactive are the calls of the source. Unless noted, no cut-off for these calls is given here.

Key:
Mus musculus [1] = organism: Mus musculus; assay: Inhibition of MNK in mouse 3T3L1 cells assessed as reduction of eIF4E phosphorylation at 3 uM after 2 hrs by Western blot analysis; type: cell-based
How it was run: (§1)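 Mouse 3T3-L1 pre-adipocytes (DMEM high glucose, 10% heat-inactivated FBS, 37 °C, 5% CO₂) treated 2 h with compounds at 3 μM or lower concentrations down to 0.1 μM final; DMSO vehicle 0.03-0.05% final. RIPA lysates cleared, equal protein resolved by SDS-PAGE, immunoblotted for P-eIF4E and total eIF4E, fluorescent secondary detection.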

3T3-L1 = assay: Effect on total eIF4E protein level in mouse 3T3L1 cells at 3 uM after 2 hrs by Western blot analysis; type: ADME, cell-based; settings: 3t3-l1, 2 h; how it was run: as §1
Mus musculus [2] = organism: Mus musculus; assay: Inhibition of MNK in mouse 3T3L1 cells assessed as reduction of eIF4E phosphorylation at 0.1 uM after 2 hrs by Western blot analysis; type: cell-based; how it was run: as §1
[3] = target: Mitogen-activated protein kinase 1 and 3 (ERK2 and ERK1) (Mus musculus) (UniProt P63085+Q63844); assay: Inhibition of ERK1/2 phosphorylation at Thr202/Tyr204 residues in mouse 3T3L1 cells at 0.1 to 5 uM after 2 hrs by Western blot analysis; type: cell-based
How it was run: (§2)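 3T3-L1 cells treated 2 h with inhibitor at indicated concentrations (DMSO <0.05% v/v). RIPA lysates, equal protein by Bradford, SDS-PAGE and western blot with phospho-specific antibodies (ERK, RSK, PKB Ser473, 4E-BP1, rpS6); fluorescent secondary imaging. Quantified from three independent experiments, SEM error bars.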

[4] = target: MAP kinase-interacting serine/threonine-protein kinase 2 (Mus musculus) (UniProt Q8CDB0); assay: Inhibition of MNK2 in MNK1-knockout C57BL/6J mouse embryonic fibroblasts assessed as decrease in eIF4E phosphorylation at 0.003 to 0.03 uM after 2 hrs by Western blot analysis
How it was run: (§3)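 MEFs from E13.5 C57BL/6J embryos, wild-type, MNK1-KO or MNK2-KO (DMEM, 10% FBS), treated 2 h with inhibitor at indicated concentrations, including a lower-concentration series in MNK1-KO cells; CGP57380 at 50 μM as reference. Lysates analysed by SDS-PAGE/western blot for P-eIF4E; quantified from three independent experiments, SEM.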

[5] = target: MAP kinase-interacting serine/threonine-protein kinase 1 (Homo sapiens) (UniProt Q9BUB5); assay: Inhibition of GST-fused MNK1a (unknown origin) expressed in HEK293 cells using eIF4E as substrate after 30 mins by Western blot analysis; type: cell-based
How it was run: (§4)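 GST-MNK1a or GST-MNK2a expressed in transfected HEK293 cells, purified by glutathione pull-down. Incubated in 25 mM Tris-HCl pH 7.5, 50 mM KCl, 2 mM MgCl₂ with 20 µM ATP and 65 ng E. coli-expressed eIF4E, 30 °C, 30 min, ± inhibitor. Stopped with sample buffer; immunoblotted for P-eIF4E Ser209, eIF4E and GST. Conditions pre-set within linear range.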

Mus musculus [6] = organism: Mus musculus; assay: Inhibition of mTORC2 in mouse 3T3L1 cells assessed as reduction in PKB phosphorylation at Ser473 residue at 0.1 to 5 uM after 2 hrs by Western blot analysis; type: cell-based; how it was run: as §2
Mus musculus [7] = organism: Mus musculus; assay: Inhibition of ERK signalling in mouse 3T3L1 cells assessed as reduction in RSK phosphorylation at […] residue at 0.1 to 5 uM after 2 hrs by Western blot analysis; type: cell-based; how it was run: as §2
[8] = target: MAP kinase-interacting serine/threonine-protein kinase 2 (Homo sapiens) (UniProt Q9HBH9); assay: Inhibition of GST-fused MNK2a (unknown origin) expressed in HEK293 cells using eIF4E as substrate after 30 mins by Western blot analysis; type: cell-based; how it was run: as §4
Mus musculus [9] = organism: Mus musculus; assay: Inhibition of mTORC1 in mouse 3T3L1 cells assessed as reduction in rpS6 phosphorylation at Ser240/244 residues at 0.1 to 5 uM after 2 hrs by Western blot analysis; type: cell-based; how it was run: as §2
[10] = target: MAP kinase-interacting serine/threonine-protein kinase 1 (Mus musculus) (UniProt O08605); assay: Inhibition of MNK1 in C57BL/6J mouse embryonic fibroblasts assessed as decrease in eIF4E phosphorylation at 0.1 to 0.3 uM after 2 hrs by Western blot analysis relative to control; how it was run: as §3
MDA-MB-231 = assay: Antimigratory activity against human MDA-MB-231 cells after 24 hrs by DAPI staining-based Transwell assay; type: functional, cell-based
How it was run: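 MDA-MB-231 cells pre-treated with inhibitor 60 min, then 3 x 10⁵ cells seeded into 8 μm-pore Transwell inserts pre-coated with 10 μg/ml collagen (collagen as attractant). After 24 h, migrated cells in bottom well stained with DAPI, imaged at ×10 and counted. Triplicate assays, mean ± SEM.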

[11] = target: T1, MAP kinase-interacting serine/threonine-protein kinase 1/2 (Homo sapiens) (UniProt Q9HBH9+Q9BUB5); assay: Inhibition of MNK in human MDA-MB-231 cells assessed as decrease in eIF4E phosphorylation at 3 uM up to 72 hrs by Western blot analysis; type: cell-based
How it was run: (§5)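 MDA-MB-231 cells treated with inhibitor at indicated concentrations for 2 h, or at 3 μM for times up to 72 h (DMSO vehicle <0.05%). Cells lysed in RIPA buffer; supernatants analysed by SDS-PAGE and western blot for P-eIF4E and total eIF4E. CGP57380 at 30 μM as reference.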

[12] = target: T1, MAP kinase-interacting serine/threonine-protein kinase 1/2 (Homo sapiens); assay: Inhibition of MNK in human MDA-MB-231 cells assessed as decrease in eIF4E phosphorylation at 1 uM after 2 hrs by Western blot analysis; type: cell-based; how it was run: as §5
[13] = target: MAP kinase-interacting serine/threonine-protein kinase 1 (Mus musculus) (UniProt O08605); assay: Inhibition of MNK1 in C57BL/6J mouse embryonic fibroblasts assessed as decrease in eIF4E phosphorylation at 5 uM after 2 hrs by Western blot analysis; how it was run: as §3
Mus musculus [14] = organism: Mus musculus; assay: Inhibition of mTORC1 in mouse 3T3L1 cells assessed as reduction in 4EBP1 at Ser65 residue phosphorylation at 0.1 to 5 uM after 2 hrs by Western blot analysis; type: cell-based; how it was run: as §2
[15] = target: MAP kinase-interacting serine/threonine-protein kinase 2 (Mus musculus) (UniProt Q8CDB0); assay: Inhibition of MNK2 in C57BL/6J mouse embryonic fibroblasts assessed as decrease in eIF4E phosphorylation at 5 uM after 2 hrs by Western blot analysis; how it was run: as §3
[16] = target: MAP kinase-interacting serine/threonine-protein kinase 2 (Mus musculus) (UniProt Q8CDB0); assay: Inhibition of MNK2 in MNK1-knockout C57BL/6J mouse embryonic fibroblasts assessed as decrease in eIF4E phosphorylation at 0.5 uM after 2 hrs by Western blot analysis; how it was run: as §3
[17] = target: MAP kinase-interacting serine/threonine-protein kinase 1 (Mus musculus) (UniProt O08605); assay: Inhibition of MNK1 in MNK2-knockout C57BL/6J mouse embryonic fibroblasts assessed as decrease in eIF4E phosphorylation at 0.3 to 5 uM after 2 hrs by Western blot analysis; how it was run: as §3

MAP kinase-interacting serine/threonine-protein kinase 1 (Mus musculus), sequence (O08605 whole entry): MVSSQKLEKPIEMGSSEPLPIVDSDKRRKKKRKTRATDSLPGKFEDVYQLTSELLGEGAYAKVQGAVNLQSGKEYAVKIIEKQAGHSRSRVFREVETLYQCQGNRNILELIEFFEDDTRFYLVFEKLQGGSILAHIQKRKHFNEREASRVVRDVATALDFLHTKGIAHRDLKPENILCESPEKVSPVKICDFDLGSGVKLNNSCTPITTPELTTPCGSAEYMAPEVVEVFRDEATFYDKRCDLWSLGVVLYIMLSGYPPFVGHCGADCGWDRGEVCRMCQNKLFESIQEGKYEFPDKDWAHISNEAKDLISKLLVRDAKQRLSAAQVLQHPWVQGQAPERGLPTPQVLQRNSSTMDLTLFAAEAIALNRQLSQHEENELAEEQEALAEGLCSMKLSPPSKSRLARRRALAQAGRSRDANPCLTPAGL
MAP kinase-interacting serine/threonine-protein kinase 2 (Mus musculus), sequence (Q8CDB0 whole entry): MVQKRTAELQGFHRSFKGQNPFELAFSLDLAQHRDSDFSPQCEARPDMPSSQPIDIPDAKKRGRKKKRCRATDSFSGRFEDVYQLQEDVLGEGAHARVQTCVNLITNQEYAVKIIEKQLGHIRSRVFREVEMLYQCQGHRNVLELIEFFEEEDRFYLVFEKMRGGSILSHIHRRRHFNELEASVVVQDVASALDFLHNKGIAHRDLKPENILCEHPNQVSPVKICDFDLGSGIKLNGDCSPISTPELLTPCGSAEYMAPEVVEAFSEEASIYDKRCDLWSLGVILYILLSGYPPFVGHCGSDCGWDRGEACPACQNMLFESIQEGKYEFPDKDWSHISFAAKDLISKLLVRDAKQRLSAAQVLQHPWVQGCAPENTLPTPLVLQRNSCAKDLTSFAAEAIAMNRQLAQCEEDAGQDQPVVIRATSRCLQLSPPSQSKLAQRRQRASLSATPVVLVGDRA
MAP kinase-interacting serine/threonine-protein kinase 1 (Homo sapiens), sequence (Q9BUB5 whole entry, looked up, the tested form may be a part): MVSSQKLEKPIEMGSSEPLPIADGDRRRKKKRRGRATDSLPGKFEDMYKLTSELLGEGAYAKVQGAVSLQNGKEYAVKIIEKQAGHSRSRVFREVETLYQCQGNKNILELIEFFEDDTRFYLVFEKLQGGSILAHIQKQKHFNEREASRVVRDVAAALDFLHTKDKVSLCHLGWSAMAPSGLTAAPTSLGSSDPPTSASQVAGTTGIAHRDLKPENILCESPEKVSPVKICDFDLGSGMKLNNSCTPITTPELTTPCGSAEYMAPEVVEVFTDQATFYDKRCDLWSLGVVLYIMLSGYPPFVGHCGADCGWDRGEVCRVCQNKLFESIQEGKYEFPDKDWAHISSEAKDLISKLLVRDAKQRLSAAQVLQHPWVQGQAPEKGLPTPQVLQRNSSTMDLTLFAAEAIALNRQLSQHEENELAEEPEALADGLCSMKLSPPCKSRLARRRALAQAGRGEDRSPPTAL
MAP kinase-interacting serine/threonine-protein kinase 2 (Homo sapiens), sequence (Q9HBH9 whole entry, looked up, the tested form may be a part): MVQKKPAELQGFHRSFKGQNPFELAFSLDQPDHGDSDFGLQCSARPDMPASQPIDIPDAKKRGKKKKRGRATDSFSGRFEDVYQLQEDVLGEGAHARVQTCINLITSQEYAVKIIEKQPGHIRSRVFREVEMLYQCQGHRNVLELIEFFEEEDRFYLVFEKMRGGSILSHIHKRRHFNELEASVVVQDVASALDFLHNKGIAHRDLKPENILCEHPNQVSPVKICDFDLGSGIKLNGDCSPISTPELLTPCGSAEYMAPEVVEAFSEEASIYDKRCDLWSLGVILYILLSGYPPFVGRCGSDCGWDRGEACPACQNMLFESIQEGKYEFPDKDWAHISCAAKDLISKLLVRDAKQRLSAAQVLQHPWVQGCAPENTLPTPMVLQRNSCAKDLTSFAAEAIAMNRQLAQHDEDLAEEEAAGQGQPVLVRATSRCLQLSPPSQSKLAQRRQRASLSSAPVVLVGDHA
Mitogen-activated protein kinase 1 and 3 (ERK2 and ERK1) (Mus musculus), sequence (P63085 whole entry, looked up): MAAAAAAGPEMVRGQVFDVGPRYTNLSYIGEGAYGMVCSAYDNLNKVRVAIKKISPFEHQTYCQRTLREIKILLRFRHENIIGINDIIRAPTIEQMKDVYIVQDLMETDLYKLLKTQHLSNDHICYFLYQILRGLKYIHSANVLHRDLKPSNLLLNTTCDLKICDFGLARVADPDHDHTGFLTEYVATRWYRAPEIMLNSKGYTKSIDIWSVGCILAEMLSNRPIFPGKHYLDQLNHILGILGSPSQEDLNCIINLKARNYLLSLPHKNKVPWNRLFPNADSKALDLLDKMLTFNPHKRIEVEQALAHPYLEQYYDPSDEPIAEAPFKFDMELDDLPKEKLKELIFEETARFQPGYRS
Mitogen-activated protein kinase 1 and 3 (ERK2 and ERK1) (Mus musculus), sequence (Q63844 whole entry, looked up): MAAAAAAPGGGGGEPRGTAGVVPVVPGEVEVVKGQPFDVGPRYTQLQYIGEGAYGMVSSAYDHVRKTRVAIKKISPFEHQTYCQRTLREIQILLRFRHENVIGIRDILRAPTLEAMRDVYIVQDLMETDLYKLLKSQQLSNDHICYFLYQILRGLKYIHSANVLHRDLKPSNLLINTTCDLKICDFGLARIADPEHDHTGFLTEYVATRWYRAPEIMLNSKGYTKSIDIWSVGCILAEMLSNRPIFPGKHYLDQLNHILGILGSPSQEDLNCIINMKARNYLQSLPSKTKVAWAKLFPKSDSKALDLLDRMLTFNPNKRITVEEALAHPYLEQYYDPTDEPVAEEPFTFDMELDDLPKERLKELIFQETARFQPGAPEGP

| SMILES | MNK inhibition (active/not active) (Mus musculus [1]) | Activity (3T3-L1) | further results |
| --- | --- | --- | --- |
| COc1cc(F)ccc1Nc1ncnc2sc(C(=O)NC3CCCCC3)c(C)c12 | Active | Non-Toxic |  |
| Cc1c(C(=O)OCCCO)sc2ncnc(Nc3ccc(F)cc3OC(C)C)c12 | Active | Non-Toxic |  |
| COC(=O)c1sc2ncnc(Nc3ccc(F)cc3OC(C)C)c2c1C | inactive |  |  |
| Cc1c(C(=O)NCC(C)(C)CN(C)C)sc2ncnc(Nc3ccc(F)cc3OC(C)C)c12 | Active | Non-Toxic | inhibition of eIF4E phosphorylation (active/not active) (Mus musculus [2]): inactive |
| COc1cc(F)ccc1Nc1ncnc2sc(C(=O)OCCO)c(C)c12 |  | Non-Toxic |  |
| Cc1c(C(=O)N2CCCC2)sc2ncnc(Nc3ccc(F)cc3OC(C)C)c12 | Active | Non-Toxic |  |
| Cc1c(C(=O)N2CCOCC2)sc2ncnc(Nc3ccc(F)cc3OC(C)C)c12 | Active | Non-Toxic |  |
| Cc1c(C(=O)NCCCO)sc2ncnc(Nc3ccc(F)cc3OC(C)C)c12 | Active |  |  |
| Cc1c(C(=O)N2CCN(C)CC2)sc2ncnc(Nc3ccc(F)cc3OC(C)C)c12 | Active | Non-Toxic |  |
| COc1cc(F)ccc1Nc1ncnc2sc(C(=O)N3CCOCC3)c(C)c12 | Active | Non-Toxic |  |
| COc1cc(F)ccc1Nc1ncnc2sc(C(=O)NCCCN3CCCC3)c(C)c12 | Active | Non-Toxic |  |
| COc1cc(F)ccc1Nc1ncnc2sc(C(=O)NCCCN(C)C)c(C)c12 | inactive |  |  |
| COc1cc(F)ccc1Nc1ncnc2sc(C(=O)N3CCCC3)c(C)c12 | Active | Non-Toxic |  |
| Cc1c(C(=O)NCCCN2CCOCC2)sc2ncnc(Nc3ccc(F)cc3OC(C)C)c12 | Active | Non-Toxic | inhibition of eIF4E phosphorylation (active/not active) (Mus musculus [2]): inactive |
| Cc1c(C(=O)OCCO)sc2ncnc(Nc3ccc(F)cc3OC(C)C)c12 | Active |  |  |
| Cc1c(C(=O)NC2CCCCC2)sc2ncnc(Nc3ccc(F)cc3OC(C)C)c12 | Active | Non-Toxic |  |
| Cc1c(C(=O)NCCCN(C)C)sc2ncnc(Nc3ccc(F)cc3OC(C)C)c12 | Active |  |  |
| COc1cc(F)ccc1Nc1ncnc2sc(C(=O)NCCc3c[nH]cn3)c(C)c12 | Active | Non-Toxic |  |
| Cc1c(C(=O)NCCCN(C)C)sc2ncnc(Nc3ccc(F)cc3OC(C)CF)c12 (configuration not stated) | Active | Non-Toxic | inhibition [3]: inactive; inhibition [4]: Active; inhibition [5]: Active; inhibition (Mus musculus [6]): inactive; inhibition (Mus musculus [7]): inactive; inhibition [8]: Active; inhibition (Mus musculus [9]): inactive; inhibition [10]: 50%; inhibition (MDA-MB-231): Active; inhibition [11]: Active; inhibition of eIF4E phosphorylation (active/not active) (Mus musculus [2]): Active; inhibition [12]: 100%; inhibition [13]: 100%; inhibition (Mus musculus [14]): inactive; inhibition [15]: 100%; inhibition [16]: Active; inhibition [17]: Active |
| Cc1c(C(=O)OCCc2ccccc2)sc2ncnc(Nc3ccc(F)cc3OC(C)C)c12 | Active | Non-Toxic |  |
| COc1cc(F)ccc1Nc1ncnc2sc(C(=O)N3CCCCC3)c(C)c12 | Active | Non-Toxic |  |
| Cc1c(C(=O)NCCc2c[nH]cn2)sc2ncnc(Nc3ccc(F)cc3OC(C)C)c12 | Active | Non-Toxic | inhibition of eIF4E phosphorylation (active/not active) (Mus musculus [2]): inactive |
| COc1cc(F)ccc1Nc1ncnc2sc(C(=O)N3CCN(C)CC3)c(C)c12 | Active | Non-Toxic |  |
| Cc1c(C(=O)N2CCCCC2)sc2ncnc(Nc3ccc(F)cc3OC(C)C)c12 | Active | Non-Toxic |  |
| COc1cc(F)ccc1Nc1ncnc2sc(C(=O)NCCCN3CCOCC3)c(C)c12 | Active | Non-Toxic |  |
| COc1cc(F)ccc1Nc1ncnc2sc(C(=O)NCCCO)c(C)c12 | Active | Non-Toxic |  |
| Cc1c(C(=O)NCCc2ccncc2)sc2ncnc(Nc3ccc(F)cc3OC(C)C)c12 | Active | Non-Toxic | inhibition of eIF4E phosphorylation (active/not active) (Mus musculus [2]): inactive |
| COc1cc(F)ccc1Nc1ncnc2sc(C(=O)NCCc3ccncc3)c(C)c12 | Active | Non-Toxic |  |
| COc1cc(F)ccc1Nc1ncnc2sc(C(=O)NCC(C)(C)CN(C)C)c(C)c12 |  | Non-Toxic |  |
